# High-throughput results: PubChem BioAssay, several laboratories
# HSV replic up – increases HSV replication in cells. HSV replication augmentation in cells, fold increase. actives 0.005% (n = 220,000). maximum fold increase; in the data active means maximum fold increase above about 1.5; tested in PC3 cells
# HSF1 inh – HSF1 inhibition; NIH3T3-HGL HSE-luciferase, MG132-induced, luminescence 8 h; hits give low values; activity change, negative = inhibition, % at 7.5 µM (by protocol); actives 0.77% (n = 300,000);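 active means more than half of replicate wells show activity change below -50%, luminescence cut by over half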;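 further: luciferase reports HSF-1 transcriptional activity via heat shock element; 0% = median of DMSO wells and -100% = zero luminescence signal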
# Rad51 HR inh – blocks human Rad51 in homologous recombination; Q06609; hRad51 DNA strand exchange, fluorescence dequenching; actives 0.085% (n = 200,000); inhibition, % at 10 µM;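 active means inhibition above 40% at the single screening dose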;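 further: 0% = DMSO control wells and 100% = blanks with heterologous ssDNA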
# Target sequence (Q06609 whole entry, looked up): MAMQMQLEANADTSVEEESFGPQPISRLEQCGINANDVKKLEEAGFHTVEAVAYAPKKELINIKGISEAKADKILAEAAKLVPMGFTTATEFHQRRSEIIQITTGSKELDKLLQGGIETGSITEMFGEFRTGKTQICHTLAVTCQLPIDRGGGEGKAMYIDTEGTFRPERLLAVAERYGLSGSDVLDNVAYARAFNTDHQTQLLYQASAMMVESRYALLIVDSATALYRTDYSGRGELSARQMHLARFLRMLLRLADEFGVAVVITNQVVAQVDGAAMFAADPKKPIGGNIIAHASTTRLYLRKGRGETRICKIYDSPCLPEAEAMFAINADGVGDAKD
#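 Test system – preformed human Rad51 ssDNA filaments · Reagent – Donor/quencher-labelled 47-bp dsDNA substrate · Incubation – 37 °C 15-min filament assembly, 30-min compound preincubation, 15-min exchange · Signal – FRET fluorescence dequenching, excitation 485 nm, emission 520 nm · Read-out – percent inhibition from fluorescence, normalised to plate control and blank means · Benchmarks – plate control and blank wells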
# Mdm2 ligase inh – Mdm2 E3 ligase (human) inhibition. Q00987. cell-based MDM2 ubiquitination luciferase reporter, 2 h; 0 = plate control, 100 = twice control, blank-subtracted. signal enhancement, % at 5 µM. actives 0.11% (n = 210,000). AID 1230;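 active means signal enhancement of 30% or more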;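 further: luminescence tracks abundance of the self-degrading MDM2-luciferase fusion protein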
#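 Timing – 2 h compound exposure at 37 °C · Assay system – mammalian cells stably expressing self-ubiquitinating, self-degrading MDM2 E3–luciferase fusion · Amount – 2000 cells seeded into each well · Measure – % luminescence enhancement versus blank-corrected plate control mean · Measured by – SteadyLite luminescence, 15 min reagent step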
# Hsp70 activator – switches on Hsp70 transcription; actives 0.04% (n = 200,000); HeLa Hsp70 promoter luciferase reporter, luminescence; scaled: vehicle 0, proteasome-inhibitor control 100%; activation, % at 10 µM;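 active means activation above the mean across all tested compounds plus 3 SD, cutoff set per campaign, cut at about 5.5% in these data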;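 further: 100% = MG132 at 30 µM as the positive control and 0% = DMSO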
# HSF1 activator – increases HSF-1 driven luciferase reporter signal. NIH3T3-HGL HSF-1 luciferase reporter, MG132, 8 h; 100% = twice DMSO control signal. activation, % at 9 µM. actives 1.7% (n = 300,000). AID 504408;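 active means mean replicate activation of at least 50% with a set share of replicates each reaching 50%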;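 further: 0% = median of the neutral control wells and 100% = twice that signal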
# Starred values were filed as active, the others as inactive; i = inactive; ? = inconclusive; . = no result shown. Compounds with a hit are over-represented: about 2.6% of the library has one in this group of screens.
SMILES,HSV replic up,HSF1 inh,Rad51 HR inh,Mdm2 ligase inh,Hsp70 activator,HSF1 activator
Clc1ccccc1/C=N/NC1=Nc2cccc3cccc1c23,i,-17,-21,346*,0,-31
Cc1c2c(nc3ccccc13)CCC(C(C)(C)C)C2 (configuration not stated),i,33,-30,-9,0,57*
Cc1nn(C)c(Oc2ccccc2)c1CCNS(=O)(=O)c1ccc(Cl)cc1,i,9,3,-23,0,55*
Cc1cc(-c2ccccc2)nc(SCC(=O)N2CCCC2)n1,i,4,0,-4,0,-8
O=C(CN1CCN(c2ccc(O)cc2)CC1)Nc1cc(S(=O)(=O)N2CCCC2)ccc1Cl,i,-56*,-4,-5,0,-66
CC(NC(=O)Cn1nc(C(=O)O)c2ccccc2c1=O)c1ccccc1 (configuration not stated),i,25,-2,8,0,52*
Cc1cc(NC(=O)CCC(=O)N(Cc2cccs2)C(C)(C)C(=O)NC2CCCCC2)no1,.,8,.,.,.,1
O=C(Nc1ccccc1Cl)Nc1ccccc1Cl,i,10,16,-6,.,8
CCc1cccc(CC)c1NC(=S)N1CCn2cccc2C1c1cccnc1 (configuration not stated),i,-55*,8,-10,0,-65
CCN1C(=O)/C(=C\N(C)C)NC1=S,i,-1,.,-6,0,-9
Cc1oc2c(CN3CCC(C)CC3)c(O)ccc2c(=O)c1-c1ccccc1,.,-14,.,.,.,-9
Cc1ccc(S(=O)(=O)N(C)c2c(C)ccc(S(=O)(=O)N3CCN(C)CC3)c2C)cc1,.,-60*,.,-6,0,-70
COc1ccccc1CN1CC(C(=O)NCCc2ccccc2Cl)CCC1=O (configuration not stated),.,7,.,.,.,7
CC(=O)Nc1ccc(NC(=O)CSc2nnc(C)c(=O)[nH]2)cc1,i,-2,3,3,0,9
COC(=O)c1ccn(CC(=O)NC2CCCCC2)n1,.,-2,.,.,.,0
Clc1ccc2nc(CSCc3ccccc3)cn2c1,i,32,6,-14,1,37
COc1cccc(N2CCN(S(=O)(=O)c3ccc(-c4coc(C)n4)cc3)CC2)c1,.,28,.,.,.,73*
NC(=O)c1ccsc1NC(=O)c1cccs1,i,-11,-10,.,0,-25
Clc1ccc(-c2cc(CSc3ccccc3)on2)cc1,i,33,11,-14,0,66*
COc1cc(/C=N/NC(=O)c2cccc([N+](=O)[O-])c2)ccc1OCc1ccc(C)cc1,i,46,0,-21,0,68*
Cc1cccc(C)c1Nc1nnc(SCc2cc([N+](=O)[O-])cc3c2OCOC3)s1,i,58,2,-7,0,99*
Cc1cc(C)cc(SCc2noc(C(=O)NCc3ccccc3)c2C(=O)NCc2ccccc2)c1,i,-60*,6,14,.,-67
Cc1cccc(NC(=O)c2cc(=O)[nH]c3ccccc23)c1,.,-8,.,.,.,-18
COc1ccc(/C=C/c2nc3ccccc3c(=O)o2)cc1,.,-59*,.,.,.,-66
O=C(CCN1CCOCC1)NNC(=S)NC(=O)c1ccc(Br)cc1,i,10,-4,-21,0,24
SMILES,HSV replic up,HSF1 inh,Rad51 HR inh,Mdm2 ligase inh,Hsp70 activator,HSF1 activator
COc1ccc(/C=N/N(C)C2=NCCN2)c(OC)c1OC,.,-86*,.,.,.,-90
CC(Oc1ccc(Br)cc1)C(=O)Nc1nnc(C2CC2)s1 (configuration not stated),.,6,.,.,.,-5
OC12CCCCC1C(c1ccc3c(c1)OCO3)N(Cc1cccc(F)c1)CC2 (configuration not stated),i,2,-3,2,0,30
Cc1[nH]c2ccccc2c1C(=O)CSC(=S)N(C)C1CCCCC1,i,8,.,.,0,37
COc1cccc(NC(=O)CN(C)C(=O)c2oc3c(ccc4ccccc43)c2C)c1,.,11,.,.,.,9
CC(C)(C)C(CN1CCCC1)OC(=O)c1ccccc1 (configuration not stated),.,-80*,.,.,.,-84
Cc1nc2c(-c3ccc(Cl)cc3)cnn2c(N)c1-c1ccc(F)cc1,.,-74*,.,.,.,-77
CN1CCc2c(sc3c2C(=O)NC(c2ccco2)N3)C1 (configuration not stated),i,-7,-2,-8,0,1
CCCc1nc(SCC(=O)Nc2cc(Cl)ccc2OC)c2c(=O)n(C)c(=O)n(C)c2n1,i,-63*,6,-5,0,-70
O=C(NCCSc1ccccc1)c1ccccc1Cl,i,22,.,.,0,44
COCCn1c(C)c(C)c2c(NCCc3ccccc3)ncnc21,.,-73*,.,.,.,-76
COc1ccc(N=Nc2ccc(CO)cc2)cc1,.,26,.,.,.,72*
COc1cccc(N2CCN(C(=S)Nc3cc(C)cc(C)c3)CC2)c1,i,-52*,.,-18,0,-64
CCN(CC)c1ccc(/C=C/c2nc3ccccc3s2)cc1,?,-82*,-22,-10,0,-85
CCOc1cc(N2CCOCC2)c(OCC)cc1NC(=O)CCS(=O)(=O)c1ccc(Cl)cc1,i,58,-8,2,0,75*
CCn1cc(SCC(=O)Nc2cc(C)on2)c2ccccc21,i,-59*,6,-14,0,-65
Cc1cccc(NC(=O)Cc2coc3ccc4ccccc4c23)n1,i,-7,4,-20,0,3
O=C(CCC(=O)c1cccs1)NC(c1ccccc1)c1ccccc1,i,2,6,-4,0,0
CC(=O)c1cccc(NC(=S)NC(=O)c2cccc(Cl)c2)c1,i,37,.,7,0,56*
CN1C(C(=O)NCc2cccc(Br)c2)CC2Cn3c(nc4cc5ccccc5cc43)C21 (configuration not stated),i,2,5,31*,.,1
O=Cc1c(-c2ccc(Cl)cc2)oc2ccc(O)cc12,.,-55*,.,.,.,-57
O=C(NCCc1ccc(F)cc1)C(=O)NCC1CCCN1S(=O)(=O)c1cccs1 (configuration not stated),.,7,.,.,.,29
COc1cccc(C2c3c(oc4ccccc4c3=O)C(=O)N2Cc2ccco2)c1 (configuration not stated),.,22,.,.,.,59*
CCC(C)c1ccc(NC(=O)NCCN2CCCCC2)cc1 (configuration not stated),.,-5,.,.,.,-11
COC(=O)c1ccccc1NC(=S)N(Cc1ccc2c(c1)OCO2)Cc1cc2ccc(OC)cc2[nH]c1=O,.,50,.,-11,0,90*
